Experimental data as given in ChEMBL document CHEMBL3112447, “Discovery of 1-methyl-1H-imidazole derivatives as potent Jak2 inhibitors” (J Med Chem, 2014).

Experiments:
LIM domain kinase 1 = LIM domain kinase 1 (Homo sapiens, UniProt P53667); assay: Inhibition of human LIMK1
Summary of the method: (§1)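 Panel of 82 kinases. Radiometric filter-binding assay with ATP at or near Km. Compound tested at 0.01, 0.10 and 1.0 μM. Values expressed as minimum possible fold selectivity against Jak2.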

Mus musculus [1] = assay: In vivo inhibition of Jak2 in po dose3d mouse transfected with mouse BA/F3 cells expressing TEL-Jak2 assessed as inhibition of STAT5 phosphorylation after 6 to 12 hrs by Western blotting analysis; type: functional, organism-based; conditions: BaF3
Summary of the method: (§2)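 Mice bearing BaF3 TEL-JAK2 cells given a single oral dose of 3, 5 or 10 mg/kg and sacrificed at various times after dosing. Spleen lysates probed for phospho-STAT5 and total STAT5 by Western blot, and pSTAT5 inhibition assessed.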

[2] = Antitumor activity against human UKE1 cells xenografted in SCID mouse assessed as tumor growth inhibition at 10 mg/kg, po bid administered for 14 days measured on day 28; type: functional; conditions: read-out: TGI
Summary of the method: (§3)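 UKE-1 cells mixed with matrigel implanted subcutaneously in female SCID mice. On day 15, mice randomized at a mean tumor volume of about 150 mm³. Oral gavage twice daily at 3 or 10 mg/kg, or vehicle, for 14 days. Tumor volume and body weight tracked through the dosing phase.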

[3] = molecular target: Protein kinase C zeta type (Homo sapiens, UniProt Q05513); assay: Inhibition of human PKCzeta; summary of the method: as §1
[4] = molecular target: Serine/threonine-protein kinase SIK1 (Homo sapiens, UniProt P57059); assay: Inhibition of human SIK; summary of the method: as §1
[5] = molecular target: T1, Tyrosine-protein kinase JAK3 (Homo sapiens, UniProt P52333); assay: Inhibition of Jak3 (unknown origin)
T1 sequence (P52333 whole entry): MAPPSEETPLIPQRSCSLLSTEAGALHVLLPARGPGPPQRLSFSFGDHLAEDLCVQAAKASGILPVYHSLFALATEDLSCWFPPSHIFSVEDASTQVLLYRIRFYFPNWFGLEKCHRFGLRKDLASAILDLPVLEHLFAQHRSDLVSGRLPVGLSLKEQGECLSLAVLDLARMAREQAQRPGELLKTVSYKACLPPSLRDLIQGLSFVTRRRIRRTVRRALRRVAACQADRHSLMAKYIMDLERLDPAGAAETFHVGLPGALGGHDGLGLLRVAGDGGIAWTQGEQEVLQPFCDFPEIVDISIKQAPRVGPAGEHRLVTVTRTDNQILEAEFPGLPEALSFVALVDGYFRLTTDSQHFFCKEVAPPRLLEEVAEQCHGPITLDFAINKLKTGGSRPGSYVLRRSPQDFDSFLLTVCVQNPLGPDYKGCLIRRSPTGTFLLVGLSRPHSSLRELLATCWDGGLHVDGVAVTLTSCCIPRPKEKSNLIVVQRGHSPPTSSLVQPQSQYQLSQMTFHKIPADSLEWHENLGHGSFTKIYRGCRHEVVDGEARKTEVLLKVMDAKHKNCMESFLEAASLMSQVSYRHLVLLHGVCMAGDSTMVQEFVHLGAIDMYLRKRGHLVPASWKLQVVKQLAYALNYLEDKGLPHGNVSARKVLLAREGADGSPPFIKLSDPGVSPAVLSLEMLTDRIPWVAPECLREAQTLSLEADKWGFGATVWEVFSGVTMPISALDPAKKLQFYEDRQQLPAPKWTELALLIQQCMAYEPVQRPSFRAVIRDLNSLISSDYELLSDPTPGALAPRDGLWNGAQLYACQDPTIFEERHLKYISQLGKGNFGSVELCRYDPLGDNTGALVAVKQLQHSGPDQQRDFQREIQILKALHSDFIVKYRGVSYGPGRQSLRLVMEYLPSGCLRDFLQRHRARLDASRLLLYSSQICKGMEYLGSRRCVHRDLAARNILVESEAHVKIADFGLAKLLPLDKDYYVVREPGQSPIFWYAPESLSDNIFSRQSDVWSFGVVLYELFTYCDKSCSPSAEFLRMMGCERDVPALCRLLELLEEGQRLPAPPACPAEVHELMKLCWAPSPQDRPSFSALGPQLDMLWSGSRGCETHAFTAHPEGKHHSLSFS

Canis familiaris = assay: Oral bioavailability in beagle dog at 10 mg/kg; type: ADME, organism-based, Canis lupus familiaris; conditions: in vivo
Summary of the method: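 Male beagle dogs. Oral dose 10 mg/kg in 0.1% HPMC, pH 2. IV dose 2.5 mg/kg in 20% TEG/D5W. […] Clearance, Vdss, half-life and oral bioavailability (F%) derived from the plasma profiles.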

Aurora kinase A = Aurora kinase A (Homo sapiens, UniProt O14965); assay: Inhibition of human aurora A kinase; summary of the method: as §1
[6] = Cytotoxicity against mouse BA/F3 cells expressing TEL-Tyk2 after 72 hrs by MTS assay; type: functional; conditions: BaF3, 72 h
Summary of the method: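 BaF3 cells transfected with the kinase domain of Jak1, Jak3 or Tyk2 (TEL fusions). Growth inhibition measured as the counter-screen for cellular selectivity.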

[7] = molecular target: Proto-oncogene tyrosine-protein kinase receptor Ret (Homo sapiens, UniProt P07949); assay: Inhibition of human Ret; summary of the method: as §1
[8] = Oral bioavailability in Wistar rat at 10 mg/kg; type: ADME, organism-based; conditions: in vivo
Summary of the method: (§4)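 Rat pharmacokinetics. Oral dose 10 mg/kg in 0.1% HPMC. IV dose 3 mg/kg in 40% DMA/40% PEG/20% saline. Clearance, half-life, Vdss and oral bioavailability derived from the plasma profiles.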

[9] = molecular target: Casein kinase II subunit alpha (Homo sapiens, UniProt P68400); assay: Inhibition of human recombinant 6 X His-tagged full length CK2alpha expressed in insect sf21 cells using CK2tide as substrate after 20 mins by fluorescence assay
UKE1 = assay: Antitumor activity against human UKE1 cells xenografted in po dosed SCID mouse assessed as tumor growth inhibition administered bid for 14 days; type: functional, organism-based; summary of the method: as §3
[10] = molecular target: Tyrosine-protein kinase Fgr (Homo sapiens, UniProt P09769); assay: Inhibition of human Fgr; summary of the method: as §1
[11] = molecular target: Vascular endothelial growth factor receptor 3 (Homo sapiens, UniProt P35916); assay: Inhibition of human Flt4; summary of the method: as §1
Mus musculus [12] = assay: In vivo inhibition of Jak2 in mouse transfected with mouse BA/F3 cells expressing TEL-Jak2 assessed as inhibition of STAT5 phosphorylation at 10 mg/kg, po after 12 hrs by Western blotting analysis; type: functional; conditions: BaF3, 12 h; summary of the method: as §2
[13] = molecular target: Tyrosine-protein kinase JAK3 (Mus musculus) (UniProt Q62137); assay: (§5) Inhibition of Jak3 in mouse BA/F3 cells expressing TEL-Jak3 assessed as inhibition of STAT5 phosphorylation by Western blotting analysis; type: cell-based; conditions: BaF3
[14] = molecular target: Tyrosine-protein kinase JAK3 (Mus musculus, UniProt Q62137); assay: as §5; type: cell-based, BaF3
[15] = molecular target: Tyrosine-protein kinase ABL1 (Homo sapiens, UniProt P00519); assay: Inhibition of human Abl; summary of the method: as §1
[16] = Cytotoxicity against human UKE1 cells expressing Jak2 V617F mutant after 72 hrs by MTS assay; type: functional; conditions: UKE1, 72 h
Mus musculus [17] = assay: Toxicity in SCID mouse xenografted with human UKE1 cells assessed as body weight loss at 3 mg/kg, po bid administered for 14 days measured on day 31 (reference value: 7.1%); type: organism-based; parameters: dose 3 mg/kg, route oral; conditions: in vivo, 336 h; summary of the method: as §3
[18] = Half life in Wistar rat at 10 mg/kg, po and 3 mg/kg, iv; type: ADME, organism-based; conditions: in vivo; summary of the method: as §4

Chain of LIM domain kinase 1 (P53667 whole entry, the tested form may be a part): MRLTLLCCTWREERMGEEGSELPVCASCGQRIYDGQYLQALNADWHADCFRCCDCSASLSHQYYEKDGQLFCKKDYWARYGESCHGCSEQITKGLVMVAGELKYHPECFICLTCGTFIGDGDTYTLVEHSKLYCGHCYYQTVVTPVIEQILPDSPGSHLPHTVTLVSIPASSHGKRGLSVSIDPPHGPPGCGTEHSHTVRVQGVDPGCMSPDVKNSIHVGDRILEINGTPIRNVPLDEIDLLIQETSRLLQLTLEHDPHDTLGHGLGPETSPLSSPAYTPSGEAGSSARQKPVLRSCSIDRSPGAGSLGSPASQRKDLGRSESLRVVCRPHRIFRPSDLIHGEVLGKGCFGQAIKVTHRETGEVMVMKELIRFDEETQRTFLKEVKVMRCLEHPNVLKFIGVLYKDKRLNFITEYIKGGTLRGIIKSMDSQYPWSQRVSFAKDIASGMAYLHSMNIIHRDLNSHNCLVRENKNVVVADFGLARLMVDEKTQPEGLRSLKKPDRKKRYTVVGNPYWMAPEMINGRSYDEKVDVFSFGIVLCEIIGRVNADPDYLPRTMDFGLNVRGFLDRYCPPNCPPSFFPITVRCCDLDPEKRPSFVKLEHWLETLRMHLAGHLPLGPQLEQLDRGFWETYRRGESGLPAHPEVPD
Chain of Vascular endothelial growth factor receptor 3 (P35916 whole entry): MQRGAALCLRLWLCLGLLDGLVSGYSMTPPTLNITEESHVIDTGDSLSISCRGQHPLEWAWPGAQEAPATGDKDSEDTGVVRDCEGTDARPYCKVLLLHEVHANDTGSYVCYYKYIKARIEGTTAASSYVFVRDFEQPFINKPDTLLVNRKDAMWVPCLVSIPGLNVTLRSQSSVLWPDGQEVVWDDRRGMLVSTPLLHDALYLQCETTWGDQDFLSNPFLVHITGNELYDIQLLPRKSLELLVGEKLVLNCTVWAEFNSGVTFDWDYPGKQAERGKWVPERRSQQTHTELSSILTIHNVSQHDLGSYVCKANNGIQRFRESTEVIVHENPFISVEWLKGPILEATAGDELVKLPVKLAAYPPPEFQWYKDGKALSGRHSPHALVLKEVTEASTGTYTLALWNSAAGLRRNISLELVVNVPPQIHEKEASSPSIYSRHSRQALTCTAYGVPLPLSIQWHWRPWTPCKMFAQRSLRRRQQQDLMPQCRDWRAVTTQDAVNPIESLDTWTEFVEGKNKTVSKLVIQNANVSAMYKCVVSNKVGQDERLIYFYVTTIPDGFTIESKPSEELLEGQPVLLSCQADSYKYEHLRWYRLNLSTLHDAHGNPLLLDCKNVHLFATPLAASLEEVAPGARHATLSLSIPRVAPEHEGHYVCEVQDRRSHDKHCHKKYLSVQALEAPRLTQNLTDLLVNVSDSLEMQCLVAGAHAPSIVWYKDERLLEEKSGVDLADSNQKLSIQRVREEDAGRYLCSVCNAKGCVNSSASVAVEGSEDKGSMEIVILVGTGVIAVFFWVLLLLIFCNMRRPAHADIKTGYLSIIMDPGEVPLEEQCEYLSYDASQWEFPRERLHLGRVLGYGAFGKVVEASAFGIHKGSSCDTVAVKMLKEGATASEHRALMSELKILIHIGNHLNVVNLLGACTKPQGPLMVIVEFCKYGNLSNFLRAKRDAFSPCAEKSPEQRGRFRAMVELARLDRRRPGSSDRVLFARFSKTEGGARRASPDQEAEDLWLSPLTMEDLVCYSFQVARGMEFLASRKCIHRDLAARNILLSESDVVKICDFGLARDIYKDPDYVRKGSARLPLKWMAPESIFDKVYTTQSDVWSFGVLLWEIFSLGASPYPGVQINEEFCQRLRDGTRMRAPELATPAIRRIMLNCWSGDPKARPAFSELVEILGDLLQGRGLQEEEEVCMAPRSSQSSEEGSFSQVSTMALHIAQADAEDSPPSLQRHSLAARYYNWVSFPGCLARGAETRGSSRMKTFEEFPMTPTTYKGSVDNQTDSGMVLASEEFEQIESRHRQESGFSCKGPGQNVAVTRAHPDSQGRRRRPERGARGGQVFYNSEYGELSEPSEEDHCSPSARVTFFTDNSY
Chain of Proto-oncogene tyrosine-protein kinase receptor Ret (P07949 whole entry): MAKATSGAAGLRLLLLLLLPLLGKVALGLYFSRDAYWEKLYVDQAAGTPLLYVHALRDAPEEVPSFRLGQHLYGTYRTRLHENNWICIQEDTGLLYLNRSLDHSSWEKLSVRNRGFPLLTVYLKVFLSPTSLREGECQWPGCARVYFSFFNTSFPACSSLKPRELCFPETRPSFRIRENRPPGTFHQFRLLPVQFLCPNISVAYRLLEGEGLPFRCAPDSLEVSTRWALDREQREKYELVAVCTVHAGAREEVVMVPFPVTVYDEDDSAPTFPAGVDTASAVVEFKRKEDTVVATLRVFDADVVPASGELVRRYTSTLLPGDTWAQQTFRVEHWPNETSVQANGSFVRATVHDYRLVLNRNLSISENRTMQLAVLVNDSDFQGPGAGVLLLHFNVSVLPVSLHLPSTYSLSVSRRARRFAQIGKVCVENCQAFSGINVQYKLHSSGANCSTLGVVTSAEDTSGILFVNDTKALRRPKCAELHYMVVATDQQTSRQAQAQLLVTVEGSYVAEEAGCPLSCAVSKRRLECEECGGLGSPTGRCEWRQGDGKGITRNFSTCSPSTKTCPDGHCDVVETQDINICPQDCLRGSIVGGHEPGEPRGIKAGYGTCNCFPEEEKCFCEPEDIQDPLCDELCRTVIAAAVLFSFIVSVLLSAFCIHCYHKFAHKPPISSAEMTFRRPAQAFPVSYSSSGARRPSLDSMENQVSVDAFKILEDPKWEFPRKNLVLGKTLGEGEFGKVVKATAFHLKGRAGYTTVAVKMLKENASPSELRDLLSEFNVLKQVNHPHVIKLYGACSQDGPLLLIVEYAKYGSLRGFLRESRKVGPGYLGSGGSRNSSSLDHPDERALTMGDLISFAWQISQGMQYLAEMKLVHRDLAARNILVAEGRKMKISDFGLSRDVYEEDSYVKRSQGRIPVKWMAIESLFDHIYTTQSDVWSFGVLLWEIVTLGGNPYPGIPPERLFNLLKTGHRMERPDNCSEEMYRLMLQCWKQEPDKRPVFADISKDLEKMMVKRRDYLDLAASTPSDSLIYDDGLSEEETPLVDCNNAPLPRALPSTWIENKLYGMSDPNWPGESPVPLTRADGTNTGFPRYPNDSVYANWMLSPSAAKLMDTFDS
Chain of Serine/threonine-protein kinase SIK1 (P57059 whole entry): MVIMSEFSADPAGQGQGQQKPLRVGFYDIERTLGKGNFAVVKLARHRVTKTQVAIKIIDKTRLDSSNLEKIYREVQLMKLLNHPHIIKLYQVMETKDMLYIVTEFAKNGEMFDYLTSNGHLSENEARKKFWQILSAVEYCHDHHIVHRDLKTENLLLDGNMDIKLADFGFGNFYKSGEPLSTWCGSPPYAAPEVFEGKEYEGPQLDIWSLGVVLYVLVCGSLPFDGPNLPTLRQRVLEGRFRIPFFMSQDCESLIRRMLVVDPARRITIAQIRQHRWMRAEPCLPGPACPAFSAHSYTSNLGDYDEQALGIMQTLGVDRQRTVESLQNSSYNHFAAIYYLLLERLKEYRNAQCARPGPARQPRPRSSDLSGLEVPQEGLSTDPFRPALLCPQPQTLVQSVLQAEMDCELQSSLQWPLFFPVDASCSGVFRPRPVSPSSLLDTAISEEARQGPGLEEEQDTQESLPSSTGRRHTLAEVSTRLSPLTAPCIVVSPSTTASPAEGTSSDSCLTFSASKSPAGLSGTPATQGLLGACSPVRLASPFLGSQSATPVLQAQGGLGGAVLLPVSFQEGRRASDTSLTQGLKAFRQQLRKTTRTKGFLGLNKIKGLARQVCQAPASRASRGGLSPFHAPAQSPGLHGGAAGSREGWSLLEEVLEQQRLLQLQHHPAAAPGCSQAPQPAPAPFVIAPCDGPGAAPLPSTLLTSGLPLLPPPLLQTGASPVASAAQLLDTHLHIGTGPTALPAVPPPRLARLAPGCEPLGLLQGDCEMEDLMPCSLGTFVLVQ
Chain of Tyrosine-protein kinase ABL1 (P00519 whole entry): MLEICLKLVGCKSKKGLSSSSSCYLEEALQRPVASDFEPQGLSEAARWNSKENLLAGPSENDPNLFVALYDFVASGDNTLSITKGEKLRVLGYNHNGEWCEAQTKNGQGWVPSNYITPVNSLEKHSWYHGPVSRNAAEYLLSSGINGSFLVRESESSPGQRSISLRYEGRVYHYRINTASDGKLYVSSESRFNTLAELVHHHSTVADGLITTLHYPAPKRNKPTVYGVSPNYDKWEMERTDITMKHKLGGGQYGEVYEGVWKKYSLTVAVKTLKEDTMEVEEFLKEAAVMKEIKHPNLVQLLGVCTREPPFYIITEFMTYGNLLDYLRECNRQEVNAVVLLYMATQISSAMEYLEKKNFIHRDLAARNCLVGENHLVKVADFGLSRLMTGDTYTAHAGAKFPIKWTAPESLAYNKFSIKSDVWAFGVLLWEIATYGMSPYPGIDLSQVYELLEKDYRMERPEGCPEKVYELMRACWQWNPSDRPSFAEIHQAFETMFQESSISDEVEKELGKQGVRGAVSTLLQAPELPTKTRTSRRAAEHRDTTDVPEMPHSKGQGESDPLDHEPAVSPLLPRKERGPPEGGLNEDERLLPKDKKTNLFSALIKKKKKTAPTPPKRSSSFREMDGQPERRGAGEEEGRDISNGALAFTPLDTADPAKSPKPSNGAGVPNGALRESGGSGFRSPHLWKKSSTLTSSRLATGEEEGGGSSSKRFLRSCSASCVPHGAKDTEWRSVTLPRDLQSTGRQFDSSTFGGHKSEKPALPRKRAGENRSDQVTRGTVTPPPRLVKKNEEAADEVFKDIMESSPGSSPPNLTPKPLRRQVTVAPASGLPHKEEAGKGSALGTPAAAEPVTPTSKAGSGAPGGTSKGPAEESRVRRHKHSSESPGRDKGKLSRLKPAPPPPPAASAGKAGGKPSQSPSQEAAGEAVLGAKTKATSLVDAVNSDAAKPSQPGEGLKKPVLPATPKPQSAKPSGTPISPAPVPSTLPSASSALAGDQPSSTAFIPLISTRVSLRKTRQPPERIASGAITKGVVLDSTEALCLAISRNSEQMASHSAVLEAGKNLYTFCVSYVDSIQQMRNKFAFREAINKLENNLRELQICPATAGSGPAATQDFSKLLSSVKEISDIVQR

IC50 (LIM domain kinase 1): 63 nM
IC50 [3]: 200 nM
IC50 [4]: 190 nM
IC50 [5]: 220 nM
F (Canis familiaris): 64%
IC50 (Aurora kinase A): 58 nM
IC50 [7]: 46 nM
bioavailability [8]: 64%
IC50 [9]: > 30000 nM
IC50 [10]: 33 nM
IC50 [11]: 40 nM
inhibition [13]: Dose-dependent effect
IC50 [14]: 2000 nM
IC50 [15]: 25 nM
half-life [18]: 1.6 h
SMILES: C[C@H](Nc1nc(Nc2cn(C)cn2)c2cc[nH]c2n1)c1ncc(F)cn1
inhibition (Mus musculus [1]): Dose-dependent effect
inhibition in vivo at 10 mg/kg [2]: 77%
GI50 [6]: 760 nM
TGI (UKE1): Dose-dependent effect
inhibition in vivo at 10 mg/kg (Mus musculus [12]): 50%
GI50 [16]: 55 nM
Activity (Mus musculus [17]): 7.2%
